Assays:
C5aR1 = assay: G-protein coupling and βarr recruitment, C5aR1; type: cell-based; details: Figure 7A
[1] = molecular target: C3aR with C-terminal SmBiT, in HEK-293 cells (human) (UniProt Q16581)
[2] = molecular target: T1, mouse C5a receptor 1, FLAG-tagged, expressed in Sf9 for cryo-EM (mouse, UniProt P30993 2-351, alkylated with iodoacetamide); assay: cryo-EM structure
T1 sequence: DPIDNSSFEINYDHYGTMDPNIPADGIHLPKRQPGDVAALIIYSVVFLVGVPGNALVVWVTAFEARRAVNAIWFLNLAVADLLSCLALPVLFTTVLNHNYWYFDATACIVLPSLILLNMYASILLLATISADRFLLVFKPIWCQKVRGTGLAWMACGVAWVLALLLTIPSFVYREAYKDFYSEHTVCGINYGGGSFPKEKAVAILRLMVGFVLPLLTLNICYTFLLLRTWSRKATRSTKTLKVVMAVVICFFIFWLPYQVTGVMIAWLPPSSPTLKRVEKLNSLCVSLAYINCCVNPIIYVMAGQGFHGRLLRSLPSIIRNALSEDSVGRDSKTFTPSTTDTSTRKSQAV

[3] = molecular target: T2, human C5a receptor 1, FLAG-tagged, expressed in Sf9 for cryo-EM (human, UniProt P21730 2-350, alkylated with iodoacetamide); assay: cryo-EM structure
T2 sequence: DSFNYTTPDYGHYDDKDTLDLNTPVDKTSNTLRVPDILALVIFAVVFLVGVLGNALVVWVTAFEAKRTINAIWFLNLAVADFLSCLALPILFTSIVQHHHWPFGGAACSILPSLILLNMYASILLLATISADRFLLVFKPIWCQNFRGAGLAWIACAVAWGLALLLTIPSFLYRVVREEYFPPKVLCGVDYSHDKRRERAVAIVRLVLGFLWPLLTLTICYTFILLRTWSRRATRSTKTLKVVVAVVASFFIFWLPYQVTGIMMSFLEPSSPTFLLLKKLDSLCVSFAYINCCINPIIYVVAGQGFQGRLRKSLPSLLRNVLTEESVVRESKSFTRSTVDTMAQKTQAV

mC5aR1 [4] = molecular target: T3, mC5aR1 (Mus musculus, UniProt P30993); assay: NanoBiT βarr1/2 recruitment and endosomal trafficking, mC5aR1; type: cell-based; details: Figures 1I-1P, C5a^pep compared with hC5aR1
T3 sequence (P30993 1-351): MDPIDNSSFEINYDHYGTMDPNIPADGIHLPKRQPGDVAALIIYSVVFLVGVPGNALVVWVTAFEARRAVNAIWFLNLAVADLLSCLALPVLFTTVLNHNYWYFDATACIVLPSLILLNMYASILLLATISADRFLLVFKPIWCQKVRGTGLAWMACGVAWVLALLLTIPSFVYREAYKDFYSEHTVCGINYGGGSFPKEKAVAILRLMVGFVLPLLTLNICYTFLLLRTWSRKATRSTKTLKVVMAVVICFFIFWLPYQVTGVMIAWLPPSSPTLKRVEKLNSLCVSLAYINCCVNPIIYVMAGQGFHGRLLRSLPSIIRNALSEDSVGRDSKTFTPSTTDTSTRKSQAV
Procedure, shortened: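 HEK-293 cells, PEI transfection (DNA:PEI 1:3). Recruitment used 1 μg mC5aR1-SmBiT (C-terminal) with 3.5 μg LgBiT-βarr1/2 (N-terminal). Trafficking used N-SmBiT-βarr1/2 with N-LgBiT-FYVE. After 16-18 h, cells went into HBSS, 0.01% BSA, 5 mM HEPES pH 7.4, 10 μM coelenterazine at 0.1 million/100 μL. Incubation 90 min 37 °C, then 30 min RT. Three basal luminescence reads, then serially diluted ligand.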

mC5aR1 [5] = molecular target: T3, mC5aR1; assay: GloSensor-based cAMP assay; type: cell-based
C3aR = molecular target: T4, C3aR (Homo sapiens, UniProt Q16581); assay: GloSensor-based cAMP assay; type: cell-based; details: Figure 7A; only at moderately high concentration (i.e., 1 μM)
T4 sequence (Q16581 1-482): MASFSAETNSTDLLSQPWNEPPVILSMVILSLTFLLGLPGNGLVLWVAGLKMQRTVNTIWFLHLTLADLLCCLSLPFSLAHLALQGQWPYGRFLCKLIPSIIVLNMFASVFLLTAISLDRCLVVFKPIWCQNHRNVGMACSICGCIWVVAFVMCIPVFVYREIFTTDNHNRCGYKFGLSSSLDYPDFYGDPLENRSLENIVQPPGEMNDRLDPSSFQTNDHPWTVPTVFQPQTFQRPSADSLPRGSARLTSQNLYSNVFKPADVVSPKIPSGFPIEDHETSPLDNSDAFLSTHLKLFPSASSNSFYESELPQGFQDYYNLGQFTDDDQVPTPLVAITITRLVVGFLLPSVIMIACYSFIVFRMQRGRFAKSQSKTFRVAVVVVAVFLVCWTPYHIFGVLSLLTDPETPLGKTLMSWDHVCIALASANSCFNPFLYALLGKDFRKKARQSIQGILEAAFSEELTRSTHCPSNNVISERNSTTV

## C3a: complement anaphylatoxin, 77 amino acids, four-helix bundle; natural agonist of C3aR
C5aR1
  transducer-coupling response at C5aR1: did not exhibit any measurable transducer-coupling response

## human complement anaphylatoxin C3a (from UniProt P01024 672-748) (ligand)
[1]
  EC50 of βarr1/2 recruitment to C3aR (NanoBiT): 10 to 20 nM

## EP141, pentadecameric peptide derived from and modified based on the carboxyl terminus of C3a
[1]
  Emax of βarr1/2 recruitment to C3aR (NanoBiT), relative to C3a: 55 to 65 % of C3a

B1: human complement anaphylatoxin C5a (ligand, UniProt P01031 678-751, looked up)
chain: TLQKKIEEIAAKYKHSVVKKCCYDGACVNNDETCEQRAARISLGPRCIKAFTECCVVASQLRANISHKDMQLGR
[2]
  binding result: binds
[3]
  binding result: binds

B2: C5a: complement anaphylatoxin, 74 amino acids, four-helix bundle; natural agonist of C5aR1 (protein)
chain: TLQKKIEEIAAKYKHSVVKKCCYDGACVNNDETCEQRAARISLGPRCIKAFTECCVVASQLRANISHKDMQLGR
modifications: left off: Trx, N-terminal, cleaved | His6, N-terminal, cleaved
mC5aR1 [4]
  agonism, βarr recruitment and endosomal trafficking: full agonism
mC5aR1 [5]; Figures 1G and 1H
  potency at mC5aR1 compared with hC5aR1, cAMP response: slightly lower potency
mC5aR1 [5]; Figures 1G and 1H, mC5aR1
  agonism, G-protein-mediated cAMP response: full agonists
mC5aR1 [5]; human vs mouse C5aR1
  difference between human and mouse C5aR1, G-protein coupling: only a small difference
C3aR
  cross-reactivity with C3aR in G-protein-coupling assay: some cross-reactivity

Source: paper PMC7615941 (Cell, 2023)
